High-throughput results deposited in PubChem by several laboratories.
rRNA inh HTS: inhibitors of bacterial rRNA selective over humanized ribosomes; 1.6% of 350,000 active; E. coli WT GFP vs humanized-ribosome RFP mutants, fluorescence, 24 h; stronger effect = lower value; DMSO median 0, no signal -100; GFP signal change (wild-type ribosome), % (no concentration beside the values);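 active means significant combined selectivity score with lowered wild-type GFP, culture density cut under 30%, mutant RFP and density less affected; inactive means any of these conditions unmet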
MT1-MMP act inh: blocks activation of human MT1-MMP. AID 651647. P50281. HT1080 RFP-PRO-GFP cells, GFP/RFP ratio fluorescence, overnight; percent of plate control window, DMSO zero. 0.061% of 360,000 active. GFP/RFP ratio change, % at 20 µM;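 active means GFP/RFP ratio change of at least 30% with cell ATP level not reduced by more than half and red fluorescence within 50% of control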
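Assay system: HT1080 cells carrying an RFP-PRO-GFP reporter | Dosing: Single dose of 20 µM compound, 1% DMSO final | Incubation: Cells overnight before dosing, compound overnight, 37 °C, 5% CO2 | Evaluation: GFP/RFP fluorescence ratio | Control set: DMSO and RFP-L50D-GFP cell wells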
Cneo AK release: causes C. neoformans cell lysis. adenylate kinase release luminescence, 4 h; normalised: neutral wells 0, clomiphene wells 100. lysis activity, % at 15 µM. 0.2% of 360,000 active;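 active means mean lysis activity across replicates of at least 80%, whatever share of replicates individually reach that level; inactive means mean lysis activity below 80%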
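Material – Cryptococcus neoformans yeast cells · Quantity – 5 × 10^6 yeast cells/mL · Buffer or medium – YPD medium · Compound – single dose · Timing – 4 h static compound exposure, 37 °C, read 1 h post-reagent · Signal – adenylate kinase release luminescence · Read-out basis – lysis from increased AK signal · Benchmarks – Clomiphene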
SKN-1 block: C. elegans SKN-1 inhibition. 0.49% of 360,000 active. C. elegans VP596 Pgst-4::GFP/RFP ratio, acrylamide-induced, 24 h. inhibition, % at 21.8 µM;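 active means interference check ratio from 0.5 to 1.5 plus GFP to RFP signal ratio inhibition reaching or exceeding a fixed threshold, cut at about 30% in these data, passing the limit was not always enough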
DAGLB inh: diacylglycerol lipase beta (human) inhibition. Q8NCG7. HEK293T DAGLB membrane lysate, EnzChek fluorogenic substrate. inhibition, % at 5.17 µM. 0.059% of 340,000 active; in the data active means inhibition above about 34%;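 further: 0% = enzyme with vehicle and 100% = wells lacking enzyme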
Target sequence (Q8NCG7 whole entry, looked up): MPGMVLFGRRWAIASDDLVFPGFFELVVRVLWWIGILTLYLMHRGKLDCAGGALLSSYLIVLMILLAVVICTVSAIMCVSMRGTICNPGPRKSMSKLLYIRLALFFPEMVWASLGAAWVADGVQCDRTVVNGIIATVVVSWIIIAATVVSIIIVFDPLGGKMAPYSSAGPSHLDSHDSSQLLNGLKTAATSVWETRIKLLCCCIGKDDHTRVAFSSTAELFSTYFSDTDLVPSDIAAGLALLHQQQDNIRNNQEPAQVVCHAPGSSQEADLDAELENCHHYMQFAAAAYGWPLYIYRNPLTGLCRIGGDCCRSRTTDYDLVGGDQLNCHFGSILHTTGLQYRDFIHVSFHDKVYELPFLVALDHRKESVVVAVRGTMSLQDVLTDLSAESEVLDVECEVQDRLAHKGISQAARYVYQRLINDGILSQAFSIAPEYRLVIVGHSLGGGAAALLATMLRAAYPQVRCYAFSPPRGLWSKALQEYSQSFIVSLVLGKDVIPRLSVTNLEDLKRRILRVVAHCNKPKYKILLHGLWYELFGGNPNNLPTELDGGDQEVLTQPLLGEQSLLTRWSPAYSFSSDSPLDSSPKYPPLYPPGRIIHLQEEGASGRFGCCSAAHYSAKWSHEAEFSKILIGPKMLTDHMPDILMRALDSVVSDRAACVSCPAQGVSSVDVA
hiPSC survival: hiPSC single-cell survival enhancement; ATPlite luminescence; 100% = ROCK inhibitor wells, 0% = DMSO; survival enhancement, % at 20 µM; 0.044% of 360,000 active; AID 602274; in the data active means survival enhancement above about 18%;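 further: cells exposed to compounds for 16 hours before the ATP read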
* hit, by the source's call; / = not tested or not shown; ! = not active in a repeat. Sampled rows, rich in hits. Any-hit rate of the full collection: about 1.8%.

SMILES	rRNA inh HTS	MT1-MMP act inh	Cneo AK release	SKN-1 block	DAGLB inh	hiPSC survival
CCOC(=O)c1ccc(NC(=S)NCCc2ccc(OC)c(OC)c2)cc1	-28*	1	/	1	-3	1
COc1ccc(C(=O)Nc2ccc3nc(C)sc3c2)cc1OC	-20*	2	/	-2	0	0
CC(C)(C)c1ccc(SC2=C[C@@]3(O)CC[C@@H](O)[C@@](Sc4ccc(C(C)(C)C)cc4)(C2=O)[C@H]3O)cc1	5	-5	/	-3	/	0
CCC[N+](CC#CCO)(CC#Cc1ccccc1)CCC	26	0	/	7	2	0
CCCN1C2CCCC1CC(NC(=O)c1ccc(F)cc1)C2 (stereo not drawn)	/	0	3	56*	1	4
C[C@@H]1CN([C@H](C)CO)C(=O)c2cc(NC(=O)NC3CCCCC3)ccc2O[C@@H](C)CCCCO[C@H]1CN(C)Cc1ccncc1	-2	/	6	/	/	/
CC(C)Cn1c(N)c(C(=O)COC(=O)c2cccc(Cl)c2)c(=O)n(C)c1=O	-28*	0	/	-23	-4	0
C[C@@H]1COCn2nncc2CC[C@@H](Cc2ccc(Cl)cc2)C(=O)N1	5	/	/	/	/	/
N/C(=N\OC(=O)c1ccc(Cl)cc1[N+](=O)[O-])c1cccnc1	-22*	1	/	3	-1	-1
CCOc1ccc(S(=O)(=O)N2CC(=O)Nc3ccccc32)cc1C#N	-3	-1	-1	-15	-1	3
C[C@H](CO)N1C[C@H](C)[C@@H](CN(C)C(=O)c2ccncc2)OCCCC[C@H](C)Oc2ccc(NS(=O)(=O)c3ccccc3)cc2C1=O	1	/	2	/	/	/
CCS(=O)(=O)Nc1ccc2c(c1)C(=O)N(C)C[C@H](OC)[C@@H](C)CN(C(=O)C1CCC1)[C@H](C)CO2	2	/	-11	/	/	/
CCC1(C)Cc2ccccc2-c2nc(NCCCO)[nH]c(=O)c21 (stereo not drawn)	-28*	8	/	10	1	0
Fc1ccc(-n2nnc(-c3cccnc3)n2)cc1	8	-6	-1	56*	-4	-1
CO[C@H]1CN(C)C(=O)c2ccc(NS(C)(=O)=O)cc2OC[C@H](C)N(C(=O)c2ccc3c(c2)OCO3)C[C@H]1C	1	/	1	/	/	/
O=C(CN1C2CCCC1CC(NC(=O)c1ccccc1)C2)Nc1ccccc1C(F)(F)F (stereo not drawn)	-41*	3	-2	0	-8	0
CC(C)CC#Cc1ccc([C@@H]2[C@H](CO)N3CCCCN(S(=O)(=O)c4ccc(F)cc4)C[C@@H]23)cc1	-19*	/	3	/	/	/
Cc1ccc(S(=O)(=O)Nc2ccc3c(c2)CC(=O)N([C@H](C)CO)C[C@H](C)[C@@H](CN(C)S(=O)(=O)c2cccs2)O3)cc1	-5	/	-3	/	/	/
OC[C@@H]1[C@H](c2ccc(C3=CCCCC3)cc2)[C@@H](CNC2CCCC2)N1CC1CC1	-20	/	/	/	/	/
Cc1ccc(-c2csc(-c3ccncc3)n2)cc1	-12	0	/	41*	-20	1
CC(C)C(=O)NCCc1nc(-c2ccccc2Cl)no1	3	8	2	36*	2	-2
CCN(C(=O)COC(=O)c1ccc([N+](=O)[O-])o1)c1cccc2ccccc12	-19*	3	0	4	-2	4
COc1ccc(-c2nc(N=Nc3ccc(O)cc3)n[nH]2)cc1	-27*	17	-5	10	8	2
Cc1nn(-c2ccccc2)c2[nH]c(=O)cc(C(F)F)c12	-4	2	0	-1	0	0
O=C(CCCN1C(=O)/C(=C\c2cccs2)SC1=S)NNC(=O)c1ccncc1	12	5	/	9	0	0
CC(C)C(=O)Nc1ccc2c(c1)C(=O)N(C)[C@H]1CC[C@H](CC(=O)Nc3ccccc3F)O[C@@H]1CO2	-1	/	2	/	/	/
COc1ccc(NC(=O)N(C)C[C@@H]2Oc3ncc(C#Cc4ccc(F)cc4)cc3C(=O)N([C@H](C)CO)C[C@@H]2C)cc1	0	/	-1	/	/	/
